Experimental data: ChEMBL document CHEMBL4813972, “A grafted peptidomimetic for EGFR heterodimerization inhibition: Implications in NSCLC models” (Eur J Med Chem, 2021)
Active and inactive are the calls of the source. No cut-off for these calls is given here.

Legend:
[1] = tested on: A549; assay: Antitumor activity in Red-Fluc transfected human A549 cells harbouring KRAS mutant/wild type EGFR xenografted in Foxn1nu/Foxn1+ mouse assessed as reduction in tumor growth by measuring relative luminescence intensity at 6 mg/kg, iv treated twice a week measured after 2 weeks relative to vehicle; format: functional, organism-based
[2] = tested on: A549; assay: Effect on HER2 expression in human A549 cells at 1 uM incubated for 40 hrs by Western blot analysis; format: functional, cell-based
[3] = Toxicity in BALB/c mouse assessed as Ki-67 expression in CD4+ at 6 mg/kg, iv administered on day 0 and 10 and spleenocytes collected on day 13 and incubated for 48 hrs by flow cytometry analysis; format: organism-based; details: in vivo, 360 h, time 15 day
Method in brief: (§1)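 Female BALB/c mice given 6 mg/kg peptide in PBS i.v. (or PBS) on days 0 and 10, 12 mice in total. Splenocytes harvested day 13, RBC-lysed, and ≥2×10^6 cultured 48 h in RPMI/10% FBS with control media or peptide. Cells then stained for viability, CD3/CD4/CD8a and intracellular Ki67, and analyzed by flow cytometry.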

[4] = tested on: MCF-10A; assay: Cytotoxicity against human MCF-10A cells assessed as cell growth inhibition incubated for 72 hrs by cell titer glo assay; format: cell-based
Method in brief: (§2)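 Cells seeded at 1×10^4 per well, left overnight at 37 °C/5% CO2, then exposed to a concentration series of peptide (up to 200, down to 0.01 μM) for 72 h. 1% SDS and 1% DMSO served as controls. Cells were PBS-washed, CellTiter-Glo added and luminescence read. IC50 taken from three independent experiments per cell line.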

[5] = Toxicity in Foxn1nu/Foxn1+ mouse xenografted with human Calu-3 cells assessed as effect on body weight at 8 mg/kg, IT(Intratumoral) administered thrice a week for 28 days and measured on day 28; format: organism-based; details: in vivo, other, 672 h, time 28 day
[6] = biological target: T1, ErbB-2/ErbB-3 heterodimer (Homo sapiens) (UniProt P04626+P21860); assay: Inhibition of HER2/HER3 dimerization in human Calu-3 cells incubated for 48 hrs by proximity ligation assay; format: cell-based
Method in brief: (§3)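 A549 or Calu-3 cells (~1×10^4/well) on chamber slides, treated 48 h with 0.5 or 1 μM peptide. Controls: no compound, and one primary antibody omitted. Cells fixed in cold methanol, primary antibodies (EGFR, HER2, HER3) applied overnight at 4 °C, then PLA probes. Red fluorescence imaged at 40x and quantified over 3–6 fields.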

[7] = biological target: Receptor tyrosine-protein kinase erbB-2 (Homo sapiens) (UniProt P04626); assay: Inhibition of HER2 ECD in human A549 cells assessed as reduction in Akt phosphorylation at 1 uM incubated for 40 hrs by Western blot analysis; format: cell-based
[8] = Toxicity in BALB/c mouse assessed as Ki-67 expression in CD4+CD8+ at 6 mg/kg, iv administered on day 0 and 10 and spleenocytes collected on day 13 and incubated for 48 hrs by flow cytometry analysis; format: organism-based; details: in vivo, 360 h, time 15 day; method in brief: as §1
[9] = biological target: Receptor tyrosine-protein kinase erbB-2 (Homo sapiens) (UniProt P04626); assay: Binding affinity to HER2 (unknown origin) assessed as reduction in heterodimerization of HER2/EGFR by competitive based SPR analysis
Method in brief: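 Competitive SPR: EGFR with EGF immobilized on a CM5 chip. HER2 protein fixed at 200 nM was preincubated 15 min in HEPES buffer with varying peptide, then injected. Read-out was the drop in response units. Surface regenerated with glycine pH 2.2 between injections.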

[10] = tested on: BT-474; assay: Antiproliferative activity against human BT-474 cells overexpressing HER2 assessed as cell growth inhibition incubated for 72 hrs by cell titer glo assay; format: functional, cell-based; details: BT-474, 72 h
[11] = Toxicity in Foxn1nu/Foxn1+ mouse xenografted with human A549 cells harbouring KRAS mutant/wild type EGFR assessed as hyper-chromatic nuclei in lung at 6 mg/kg, iv administered twice a week for 5 weeks; details: in vivo, 840 h
[12] = tested on: NCI-H1975; assay: Synergistic antiproliferative activity against human NCI-H1975 cells assessed as combination index after 72 hrs in presence of erlotinib by cell titer glo assay; format: functional
[13] = tested on: MCF7; assay: Antiproliferative activity against human MCF7 cells with silenced HER2 assessed as cell growth inhibition incubated for 72 hrs by cell titer glo assay; format: functional, cell-based; details: MCF7, 72 h; method in brief: as §2
[14] = tested on: Calu-3; assay: Antiproliferative activity against human Calu-3 cells overexpressing HER2 assessed as cell growth inhibition incubated for 72 hrs by cell titer glo assay; format: functional, cell-based; details: Calu-3, 72 h
[15] = biological target: Receptor tyrosine-protein kinase erbB-2 (Homo sapiens) (UniProt P04626); assay: Inhibition of HER2 ECD in human A549 cells assessed as reduction in HER2 intracellular kinase domain phosphorylation at 1 uM incubated for 40 hrs by Western blot analysis; format: cell-based
[16] = tested on: Mus musculus; assay: In vivo inhibition of HER2/EGFR dimerization in human Calu-3 cells xenografted in Foxn1nu/Foxn1+ mouse at 8 mg/kg, IT(Intratumoral) administered thrice a week for 28 days and measured on day 28 by proximity ligation assay; format: functional, organism-based; details: time 28.0 day
Method in brief: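 Tumors taken from the Calu-3 intratumoral study (8 mg/kg three times weekly, 28 days). Two tumors frozen at −80 °C, homogenized and immunoblotted for p-HER2. Others fixed, paraffin-embedded and sectioned at 5 μm. Sections underwent citrate pH 6.0 antigen retrieval, H2O2 block and BSA/NGS/Triton block, EGFR/HER2 primaries overnight at 4 °C, then PLA probes; imaged at 10X/40X.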

[17] = Toxicity in Foxn1nu/Foxn1+ mouse xenografted with human A549 cells harbouring KRAS mutant/wild type EGFR assessed as eosinophilic cytoplasm in lung at 6 mg/kg, iv administered twice a week for 5 weeks; details: in vivo, 840 h
[18] = biological target: Receptor tyrosine-protein kinase erbB-2 (Homo sapiens) (UniProt P04626); assay: Binding affinity to HER2 domain IV (unknown origin) by SPR analysis
[19] = Thermal stability of compound at 15 uM incubated at 25 to 75 degC by Circular dichroism spectrometry; format: physicochemical
Method in brief: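 Peptide at 15 μM in acetonitrile. Ellipticity recorded from 25 to 75 °C in 5 °C steps.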

[20] = Thermal stability of compound at 15 uM incubated at 25 to 75 degC in presence of DTT by circular dichroism spectrometry; format: physicochemical
[21] = biological target: Epidermal growth factor receptor and ErbB2 (HER1 and HER2) (Homo sapiens) (UniProt P04626+P00533); assay: Inhibition of HER2/EGFR dimerization in human Calu-3 cells incubated for 48 hrs by proximity ligation assay; format: cell-based; details: dose 0.5-1 µM; method in brief: as §3
[22] = biological target: T1, ErbB-2/ErbB-3 heterodimer (Homo sapiens); assay: Inhibition of HER2/HER3 dimerization in human A549 cells incubated for 48 hrs by proximity ligation assay; format: cell-based; details: dose 0.5-1 µM; method in brief: as §3
[23] = Toxicity in Foxn1nu/Foxn1+ mouse xenografted with human A549 cells harbouring KRAS mutant/wild type EGFR assessed as enlarged cells in lung at 6 mg/kg, iv administered twice a week for 5 weeks; details: in vivo, 840 h
[24] = biological target: Receptor tyrosine-protein kinase erbB-2 (Homo sapiens) (UniProt P04626); assay: Binding affinity to HER2 ECD (unknown origin) by SPR analysis
[25] = Toxicity in BALB/c mouse assessed as Ki-67 expression in spleenocytes at 6 mg/kg, iv administered on day 0 and 10 and spleenocytes collected on day 13 and incubated for 48 hrs by flow cytometry analysis; format: organism-based; details: in vivo, 360 h, time 15 day; method in brief: as §1

Receptor tyrosine-protein kinase erbB-2 (Homo sapiens), sequence (P04626 whole entry, the tested form may be a part): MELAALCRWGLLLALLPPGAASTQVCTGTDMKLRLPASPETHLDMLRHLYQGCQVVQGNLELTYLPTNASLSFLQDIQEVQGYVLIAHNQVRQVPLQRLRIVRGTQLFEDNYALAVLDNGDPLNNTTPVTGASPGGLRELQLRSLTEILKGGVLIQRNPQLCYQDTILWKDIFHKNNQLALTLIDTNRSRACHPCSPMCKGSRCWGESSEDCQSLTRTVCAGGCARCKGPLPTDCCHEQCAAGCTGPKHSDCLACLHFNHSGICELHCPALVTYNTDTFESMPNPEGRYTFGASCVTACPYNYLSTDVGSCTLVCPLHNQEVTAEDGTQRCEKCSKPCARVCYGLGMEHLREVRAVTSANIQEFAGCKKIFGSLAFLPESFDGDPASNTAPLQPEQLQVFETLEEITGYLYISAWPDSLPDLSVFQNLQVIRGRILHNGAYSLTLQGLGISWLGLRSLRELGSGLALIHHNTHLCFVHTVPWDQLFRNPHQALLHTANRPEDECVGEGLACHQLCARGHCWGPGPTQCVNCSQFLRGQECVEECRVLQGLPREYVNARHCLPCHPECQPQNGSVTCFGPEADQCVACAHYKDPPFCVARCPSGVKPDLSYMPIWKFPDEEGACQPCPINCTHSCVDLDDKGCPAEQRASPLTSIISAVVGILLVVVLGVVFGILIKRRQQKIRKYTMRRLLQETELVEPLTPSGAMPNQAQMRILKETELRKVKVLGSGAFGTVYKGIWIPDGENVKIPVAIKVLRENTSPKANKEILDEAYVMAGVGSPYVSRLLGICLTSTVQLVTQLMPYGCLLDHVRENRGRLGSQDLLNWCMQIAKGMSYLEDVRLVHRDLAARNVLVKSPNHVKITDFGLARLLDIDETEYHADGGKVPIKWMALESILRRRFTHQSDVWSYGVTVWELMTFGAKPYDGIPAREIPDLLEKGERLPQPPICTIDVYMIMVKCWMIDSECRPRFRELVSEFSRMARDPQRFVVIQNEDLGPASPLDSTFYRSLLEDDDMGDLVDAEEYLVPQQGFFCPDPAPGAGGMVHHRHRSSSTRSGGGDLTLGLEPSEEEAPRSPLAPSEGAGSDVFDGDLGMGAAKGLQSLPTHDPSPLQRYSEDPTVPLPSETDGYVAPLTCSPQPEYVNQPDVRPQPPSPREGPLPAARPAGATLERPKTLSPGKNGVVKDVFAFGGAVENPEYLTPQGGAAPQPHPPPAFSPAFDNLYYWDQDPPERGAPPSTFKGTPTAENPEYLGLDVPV

Question: Which results are given for `CC[C@H](C)[C@H]1C(=O)NC(=O)[C@H](CCCNC(=N)N)NC(=O)C[C@@H](c2cccc3ccccc23)NC(=O)N[C@H]2CSSC[C@H](NC(=O)C[C@@H](c3cccc4ccccc34)NC(=O)[C@H](CCCNC(=N)N)NC(=O)[C@@H]3CCCN3C(=O)[C@@H]3CCCN13)C(=O)N[C@@H](Cc1ccccc1)C(=O)N1CCC[C@H]1C(=O)N[C@@H](CC(=O)O)C(=O)NC(=O)[C@H](CC(=O)O)NC(=O)[C@H](Cc1ccccc1)NC2=O`?
Answer: Activity [1]: Active; Activity [2]: inactive; Activity [3]: Non-Toxic; IC50 [4]: > 40000 nM; Activity [5]: Non-Toxic; inhibition [6]: Dose-Dependent Effect; inhibition [7]: Active; Activity [8]: Non-Toxic; Activity [9]: Active; IC50 [10]: 280 nM; Activity [11]: Non-Toxic; CI [12]: 0.76; IC50 [13]: > 20000 nM; IC50 [14]: 73 nM; inhibition [15]: Active; inhibition [16]: Active; Activity [17]: Non-Toxic; Activity [18]: Dose-Dependent Effect; Stabilty [19]: Stable; Stabilty [20]: Stable; inhibition [21]: Dose-Dependent Effect; inhibition [22]: Dose-Dependent Effect; Activity [23]: Non-Toxic; Activity [24]: Dose-Dependent Effect; Activity [25]: Non-Toxic
